Assay results from paper PMC3716464 (Angewandte Chemie (International ed. in English), 2009).

Tested on: b(h)CAII
Assay: dot blot detection of b
Format: binding, bovine; human
Conditions: biligand in 0.1% serum, compared with triligand in 10% porcine serum
How it was run: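 Dot blot with the test peptide as capture agent for b(h)CAII in 10% porcine serum, varying protein amount to find the detection limit. For comparison, the biligand anchor served as capture agent in 0.1% serum.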

C#CC[C@@H](N)C(=O)N[C@H](CCCCN)C(=O)N[C@H](Cc1c[nH]c2ccccc12)C(=O)N[C@H](CC(C)C)C(=O)N[C@H](Cc1c[nH]c2ccccc12)C(=O)NCC(=O)N[C@H](CC(C)C)C(=O)N[C@@H](CCCCn1cc(C[C@@H](NC(=O)[C@@H](CCCCN)NC(=O)[C@@H](Cc2ccccc2)NC(=O)[C@@H](Cc2c[nH]c3ccccc23)NC(=O)[C@@H](CC(C)C)NC(=O)[C@@H](CCCCN)NC(=O)[C@H](N)CC(C)C)C(N)=O)nn1)C(N)=O [(D-Pra)-kwlwGl-Tz1-kfwlkl]
reduction in sensitivity (biligand anchor as capture agent versus triligand): more than 10 fold
